Calls of active or inactive are those of the source. The rule behind the calls is not given here. Residues, ends and D or L forms follow the SMILES beside them.
Tests used:
[1] = target: T1, von Hippel-Lindau disease tumor suppressor/Receptor-interacting serine/threonine-protein kinase 1 (Homo sapiens, UniProt Q13546+P40337); test: PROTAC activity at VHL/wild type nLuc-fused N-terminal RIPK1 kinase domain (unknown origin) expressed in HEK293T cells assessed as induction of protein degradation measured after 24 hrs in presence of furimazine substrate by Nano-Glo luciferase based luminescence analysis; assay type: cell-based
In short: (§1)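 HEK293T cells transiently transfected with nLuc (WT or K0)-RIPK1 kinase domain (1-324) through a 24-residue linker, expressed 24–36 h. Replated at 20,000 cells/well in Opti-MEM with 4% FBS. Treated 24 h with 1.6–1,000 nM (5-fold, 1% DMSO). Medium removed, Nano-Glo substrate 1:100 in PBS added, live-cell luminescence read. Three-parameter inhibitor fit; at least two biological batches.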
Target sequence in this assay (Q13546 whole entry, the tested form may be a part): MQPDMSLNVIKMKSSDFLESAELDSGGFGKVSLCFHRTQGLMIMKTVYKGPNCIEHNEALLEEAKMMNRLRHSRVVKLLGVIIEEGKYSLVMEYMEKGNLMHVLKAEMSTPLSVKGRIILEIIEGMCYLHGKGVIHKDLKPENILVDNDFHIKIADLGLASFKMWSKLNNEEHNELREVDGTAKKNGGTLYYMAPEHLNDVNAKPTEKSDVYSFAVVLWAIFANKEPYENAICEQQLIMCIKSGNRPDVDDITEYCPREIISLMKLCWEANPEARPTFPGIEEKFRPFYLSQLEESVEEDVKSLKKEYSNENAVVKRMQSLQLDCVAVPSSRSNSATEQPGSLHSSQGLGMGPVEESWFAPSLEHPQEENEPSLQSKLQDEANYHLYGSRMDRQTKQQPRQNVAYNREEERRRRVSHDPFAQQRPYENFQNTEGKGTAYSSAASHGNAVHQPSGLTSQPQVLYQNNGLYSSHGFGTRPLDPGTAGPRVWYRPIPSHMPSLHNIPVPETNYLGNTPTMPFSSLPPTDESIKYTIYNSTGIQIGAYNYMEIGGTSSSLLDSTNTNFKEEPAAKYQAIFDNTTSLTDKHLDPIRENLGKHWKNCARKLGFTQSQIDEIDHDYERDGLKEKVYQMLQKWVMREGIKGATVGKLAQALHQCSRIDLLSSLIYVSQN
Target sequence in this assay (P40337 whole entry, the tested form may be a part): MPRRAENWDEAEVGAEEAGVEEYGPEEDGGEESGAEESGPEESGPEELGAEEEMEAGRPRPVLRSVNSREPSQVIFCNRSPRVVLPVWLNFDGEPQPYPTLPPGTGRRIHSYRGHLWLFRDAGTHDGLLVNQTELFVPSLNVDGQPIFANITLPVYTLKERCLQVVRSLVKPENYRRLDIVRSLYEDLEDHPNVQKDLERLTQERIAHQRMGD

[2] = target: T1, von Hippel-Lindau disease tumor suppressor/Receptor-interacting serine/threonine-protein kinase 1; test: PROTAC activity at VHL/nLucK0-fused N-terminal RIPK1 kinase domain (unknown origin) expressed in HEK293T cells assessed as induction of protein degradation measured after 24 hrs in presence of furimazine substrate by Nano-Glo luciferase based luminescence analysis; assay type: cell-based; in short: as §1
Target sequence in this assay (Q13546 whole entry, the tested form may be a part): as the sequence (Q13546 whole entry, the tested form may be a part) above
Target sequence in this assay (P40337 whole entry, the tested form may be a part): as the sequence (P40337 whole entry, the tested form may be a part) above

[3] = target: T1, von Hippel-Lindau disease tumor suppressor/Receptor-interacting serine/threonine-protein kinase 1; test: PROTAC activity at VHL/wild type nLuc-fused N-terminal RIPK1 kinase domain (unknown origin) expressed in HEK293T cells assessed as induction of protein degradation measured after 24 hrs in presence of furimazine substrate by Nano-Glo luciferase based luminescence analysis relative to control; assay type: cell-based; in short: as §1
Target sequence in this assay (P40337 whole entry, looked up, the tested form may be a part): as the sequence (P40337 whole entry, the tested form may be a part) above
Target sequence in this assay (Q13546 whole entry, looked up, the tested form may be a part): as the sequence (Q13546 whole entry, the tested form may be a part) above

[4] = target: T1, von Hippel-Lindau disease tumor suppressor/Receptor-interacting serine/threonine-protein kinase 1; test: PROTAC activity at VHL/nLucK0-fused N-terminal RIPK1 kinase domain (unknown origin) expressed in HEK293T cells assessed as induction of protein degradation at 1.6 to 1000 nM measured after 24 hrs by immunoblot analysis; assay type: cell-based; conditions: dose 1.6-1000 nM
In short: (§2)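 HEK293T cells transfected with nLuc (WT or K0)-RIPK1 kinase domain, plated in 12-well plates and treated 24 h. Lysed in RIPA with protease/phosphatase inhibitors and benzonase. 20 µg protein run on SDS-PAGE and transferred to PVDF. Probed overnight at 4 °C with anti-RIPK1 (1:1000) and β-actin (1:4000), then HRP secondary and ECL.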
Target sequence in this assay (P40337 whole entry, looked up, the tested form may be a part): as the sequence (P40337 whole entry, the tested form may be a part) above
Target sequence in this assay (Q13546 whole entry, looked up, the tested form may be a part): as the sequence (Q13546 whole entry, the tested form may be a part) above

[5] = target: T1, von Hippel-Lindau disease tumor suppressor/Receptor-interacting serine/threonine-protein kinase 1; test: PROTAC activity at VHL/wild type nLuc-fused N-terminal RIPK1 kinase domain (unknown origin) expressed in HEK293T cells assessed as induction of protein degradation at 1.6 to 1000 nM measured after 24 hrs by immunoblot analysis; assay type: cell-based; conditions: dose 1.6-1000 nM; in short: as §2
Target sequence in this assay (P40337 whole entry, looked up, the tested form may be a part): as the sequence (P40337 whole entry, the tested form may be a part) above
Target sequence in this assay (Q13546 whole entry, looked up, the tested form may be a part): as the sequence (Q13546 whole entry, the tested form may be a part) above

[6] = Binding affinity to His-tagged LgBiT (unknown origin) incubated for 30 mins measured after subtracting LgBiT signal in presence of PBS by Nano-Glo luciferase based luminescence analysis; set-up: species or system Homo sapiens
In short: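 Incubated 30 min, then Nano-Glo substrate was added and luminescence read. The LgBiT-only (PBS) baseline was subtracted before the three-parameter agonist fit.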

Homo sapiens [7] = species on record: Homo sapiens; test: Binding affinity to His-tagged LgBiT (unknown origin) assessed as on-rate constant protein immobilized on chip surface with surface density of 3000 pg/mm2 by grating-coupled interferometry
In short: (§3)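 His-LgBiT, purified in-house from E. coli BL21(DE3), captured at 50 µg/mL in PBS on a Ni-charged PCP-NTA chip. Two flow channels reached 3000 and 1000 pg/mm2. Kinetics were run in 0.01 M HEPES, 0.15 M NaCl, 0.05% P20, pH 7.4. kon and koff came from a global association-then-dissociation fit.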

Homo sapiens [8] = species on record: Homo sapiens; test: Binding affinity to His-tagged LgBiT (unknown origin) assessed as off-rate constant protein immobilized on chip surface with surface density of 1000 pg/mm2 by grating-coupled interferometry; in short: as §3
Homo sapiens [9] = species on record: Homo sapiens; test: Binding affinity to His-tagged LgBiT (unknown origin) assessed as off-rate constant protein immobilized on chip surface with surface density of 3000 pg/mm2 by grating-coupled interferometry; in short: as §3
Homo sapiens [10] = species on record: Homo sapiens; test: Binding affinity to His-tagged LgBiT (unknown origin) assessed as on-rate constant protein immobilized on chip surface with surface density of 1000 pg/mm2 by grating-coupled interferometry; in short: as §3
[11] = Binding affinity to LgBiT (unknown origin) incubated for 30 mins by Nano-Glo luciferase based luminescence analysis; set-up: species or system Homo sapiens
In short: (§4)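 Equilibrated 30 min at room temperature, then Nano-Glo substrate was added and luminescence read. EC50 from a three-parameter agonist fit; at least 3 technical replicates.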

[12] = Binding affinity to His-tagged LgBiT (unknown origin) immobilized on chip surface with surface density of 1000 pg/mm2 by grating-coupled interferometry; set-up: species or system Homo sapiens; in short: as §3
[13] = Binding affinity to His-tagged LgBiT (unknown origin) immobilized on chip surface with surface density of 3000 pg/mm2 by grating-coupled interferometry; set-up: species or system Homo sapiens; in short: as §3
[14] = Binding affinity to His-tagged LgBiT (unknown origin) incubated for 30 mins by Nano-Glo luciferase based luminescence analysis; set-up: species or system Homo sapiens; in short: as §4

| EC50 [6] [nM] | K (Homo sapiens [7]) | K (Homo sapiens [8]) | K (Homo sapiens [9]) | K (Homo sapiens [10]) | SMILES | also measured |
| --- | --- | --- | --- | --- | --- | --- |
| – | – | – | – | – | Cc1ncsc1-c1ccc([C@H](C)NC(=O)[C@H]2C[C@H](O)CN2C(=O)[C@@H](NC(=O)CCCCCCCCCCC(=O)NCCCn2cc(-c3ccc4c(c3)CCN4C(=O)Cc3cccc(OC(F)(F)F)c3)c3c(N)ncnc32)C(C)(C)C)cc1 | DC50 [1]: Not Active; DC50 [2]: Not Active |
| – | – | – | – | – | Cc1ncsc1-c1ccc([C@H](C)NC(=O)[C@@H]2C[C@@H](O)CN2C(=O)[C@@H](NC(=O)CCCCCCCCCCC(=O)NCCCn2cc(-c3ccc4c(c3)CCN4C(=O)Cc3cccc(OC(F)(F)F)c3)c3c(N)ncnc32)C(C)(C)C)cc1 | %max [3]: 91.5%; Activity [4]: Active; Activity [5]: Active |
| 24 | 3 10^5/M/s | 1.3 10^-3/s | 1.4 10^-3/s | 7.5 10^5/M/s | CC[C@H](C)[C@H](NC(=O)[C@H](CCCCN)NC(=O)[C@H](CCCCN)NC(=O)[C@H](Cc1ccccc1)NC(=O)[C@H](CC(C)C)NC(=O)[C@H](CCCNC(=N)N)NC(=O)[C@H](Cc1c[nH]c2ccccc12)NC(=O)CNC(=O)[C@H](CO)NC(=O)[C@@H](N)C(C)C)C(=O)N[C@@H](CO)C(=O)O | – |
| 16 | 3.6 10^5/M/s | 5 10^-4/s | 6.7 10^-3/s | 7.7 10^5/M/s | CC[C@H](C)[C@H](NC(=O)[C@H](CCCNC(=N)N)NC(=O)[C@H](CCCNC(=N)N)NC(=O)[C@H](Cc1ccccc1)NC(=O)[C@H](CC(C)C)NC(=O)[C@H](CCCNC(=N)N)NC(=O)[C@H](Cc1c[nH]c2ccccc12)NC(=O)CNC(=O)[C@H](CO)NC(=O)[C@@H](N)C(C)C)C(=O)N[C@@H](CO)C(=O)O (H-VSGWRLFRRIS-OH) | EC50 [11]: 6.2 nM; Kd [12]: 0.7 nM; Kd [13]: 1.8 nM; EC50 [14]: 8.7 nM |
